Results on 13 compounds are retold here after ChEMBL document CHEMBL4339190, “2,6-Disubstituted imidazo[2,1-b][1,3,4]thiadiazole derivatives as potent staphylococcal biofilm inhibitors” (Eur J Med Chem, 2019).

The test system of series [1] is Staphylococcus aureus. The series is described as follows: Antimicrobial activity against Staphylococcus aureus ATCC 25923 assessed as growth inhibition of planktonic forms incubated for 24 hrs. It counts as organism-based. To be noted: in vitro. Put shortly:
(§1)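 Broth microdilution in tryptic soy broth. Two-fold series 100 to 0.75 μg/mL made from a 1 mg/mL stock in 0.9% NaCl. Inoculum ~10⁶ cfu/mL taken from a 24 h culture, 37 °C 24 h.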

Series [2] concerns Staphylococcus aureus. The series is described as follows: Antimicrobial activity against Staphylococcus aureus ATCC 6538 assessed as growth inhibition of planktonic forms incubated for 24 hrs. The class given is organism-based. To be noted: in vitro. Put shortly: as §1
Series [3] has as its system Staphylococcus epidermidis. The series is described as follows: Antimicrobial activity against Staphylococcus epidermidis ATCC 12228 assessed as growth inhibition of planktonic forms incubated for 24 hrs. To be noted: in vitro. The class given is organism-based. Put shortly:
as §1

Series [4] deals with Pseudomonas aeruginosa. The series is described as follows: Antimicrobial activity against Pseudomonas aeruginosa ATCC 15442 assessed as growth inhibition of planktonic forms incubated for 24 hrs. The class given is organism-based. To be noted: in vitro. The essentials: as §1
The test system of series [5] is Escherichia coli. The series is described as follows: Antimicrobial activity against Escherichia coli ATCC 25922 assessed as growth inhibition of planktonic forms incubated for 24 hrs. It counts as organism-based. To be noted: in vitro. Put shortly:
as §1

Series [6] concerns Staphylococcus aureus. The series is described as follows: Antibiofilm activity against Staphylococcus aureus ATCC 25923 incubated for 24 hrs by crystal violet-staining based assay. The class given is functional. The essentials:
(§2)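 Biofilm prevention: 0.5 McFarland inoculum (2.5 µL) in 100 µL TSB with 2% w/v glucose, compound present from the start over 100–0.1 µg/mL, 37 °C 24 h. Washed with PBS, stained 0.1% w/v crystal violet 30 min, eluted with 33% v/v acetic acid, read at 570 nm. BIC50 (50% inhibition versus untreated control) derived by linear regression; triplicate, repeated at least twice.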

The subject of series [7] is Staphylococcus aureus. The series is described as follows: Antibiofilm activity against Staphylococcus aureus ATCC 6538 incubated for 24 hrs by crystal violet-staining based assay. It counts as functional. Put shortly: as §2
The subject of series [8] is Staphylococcus epidermidis. The series is described as follows: Antibiofilm activity against Staphylococcus epidermidis ATCC 12228 incubated for 24 hrs by crystal violet-staining based assay. The class given is functional. Put shortly:
as §2

Series [9] concerns Pseudomonas aeruginosa. The series is described as follows: Antibiofilm activity against Pseudomonas aeruginosa ATCC 15442 incubated for 24 hrs by crystal violet-staining based assay. It counts as functional. Put shortly: as §2
The subject of series [10] is Escherichia coli. The series is described as follows: Antibiofilm activity against Escherichia coli ATCC 25922 assessed as inhibition of biofilm formation at 100 ug/ml incubated for 24 hrs by crystal violet-staining based assay. The class given is functional. To be noted: ATCC 25922, 24 h.
For series [11], the system named is Pseudomonas aeruginosa. The series is described as follows: Antibiofilm activity against Pseudomonas aeruginosa ATCC 15442 assessed as inhibition of biofilm formation at 100 ug/ml incubated for 24 hrs by crystal violet-staining based assay. The class given is functional. The conditions noted are these: ATCC 15442, 24 h.

In general, inhibition refers to the change of the read-out against control, counted positive when it falls.

As for `Br.COc1ccc(OC)c(-c2cn3nc(-c4cn(C)c5ccc(Br)cc45)sc3n2)c1`, the MIC (with Staphylococcus aureus [1]; in the series on Staphylococcus aureus [2]; in series [3]; in the series with Pseudomonas aeruginosa [4]; in the series with Escherichia coli [5]) was over 100 µg/mL throughout. For the same compound, the MBIC50 was found to be 90.8 µM with Staphylococcus aureus [6], 8.9 µM in the series with Staphylococcus aureus [7], 52.3 µM in [8] and 28.5 µM in the series with Pseudomonas aeruginosa [9]. In addition, the inhibition entry (in the series with Staphylococcus aureus [6]; in the series on Staphylococcus aureus [7]; in series [8]; in the series with Pseudomonas aeruginosa [9]) was “Dose-dependent effect” each time. Besides, the inhibition at 100 µg/mL in the series on Escherichia coli [10] is under 15%.
Turning to `Br.Cn1cc(-c2nn3cc(-c4ccccc4)nc3s2)c2ccccc21`, the MIC (in the series on Staphylococcus aureus [1]; in the series on Staphylococcus aureus [2]; in [3]; with Pseudomonas aeruginosa [4]; in the series with Escherichia coli [5]) was over 100 µg/mL in each case. In addition, the MBIC50 with Staphylococcus aureus [6] came out at 23 µM; in the series with Staphylococcus aureus [7], 18.9 µM; in [8], 47.9 µM. Also, the inhibition result (with Staphylococcus aureus [6]; with Staphylococcus aureus [7]; in series [8]) was “Dose-dependent effect” throughout. Moreover, the inhibition at 100 µg/mL in the series with Pseudomonas aeruginosa [11] and in the series with Escherichia coli [10] was under 15% throughout.
On to `Br.Cn1cc(-c2nn3cc(-c4ccc(C(F)(F)F)cc4)nc3s2)c2cc(Br)ccc21`, for which the MIC (in the series on Staphylococcus aureus [1]; in the series with Staphylococcus aureus [2]; in series [3]; in the series on Pseudomonas aeruginosa [4]; in the series with Escherichia coli [5]) was over 100 µg/mL in each case.
In the case of `O=[N+]([O-])c1ccc(-c2cn3nc(-c4c[nH]c5ccc(Br)cc45)sc3n2)cc1`, the MIC (in the series on Staphylococcus aureus [1]; in the series on Staphylococcus aureus [2]; in series [3]; in the series with Pseudomonas aeruginosa [4]; with Escherichia coli [5]) was over 100 µg/mL each time. For the same compound, the MBIC50 with Staphylococcus aureus [6] came out at 23.9 µM; with Staphylococcus aureus [7], 27 µM; in series [8], 19.1 µM; in the series on Pseudomonas aeruginosa [9], 43.3 µM. Moreover, the inhibition result (in the series on Staphylococcus aureus [6]; in the series on Staphylococcus aureus [7]; in series [8]; in the series with Pseudomonas aeruginosa [9]) was “Dose-dependent effect” each time. Further, in the series on Escherichia coli [10], the inhibition at 100 µg/mL is under 15%.
As to `Br.COc1ccc(OC)c(-c2cn3nc(-c4c[nH]c5ccc(Br)cc45)sc3n2)c1`, the MIC (in the series with Staphylococcus aureus [1]; with Staphylococcus aureus [2]; in [3]; in the series with Pseudomonas aeruginosa [4]; with Escherichia coli [5]) was over 100 µg/mL in each case. Moreover, the MBIC50 was 26.4 µM in the series with Staphylococcus aureus [6], 16.5 µM with Staphylococcus aureus [7] and 36.1 µM in series [8]. Further, the inhibition entry (in the series on Staphylococcus aureus [6]; in the series with Staphylococcus aureus [7]; in series [8]) was “Dose-dependent effect” throughout. In addition, the inhibition at 100 µg/mL in the series with Pseudomonas aeruginosa [11] and in the series on Escherichia coli [10] was under 15% each time.
As to `O=[N+]([O-])c1ccc(-c2cn3nc(-c4c[nH]c5ccccc45)sc3n2)cc1`, the MIC (in the series with Staphylococcus aureus [1]; with Staphylococcus aureus [2]; in series [3]; in the series with Pseudomonas aeruginosa [4]; in the series on Escherichia coli [5]) was over 100 µg/mL in each case. In addition, the MBIC50 came out at 47.5 µM in the series with Staphylococcus aureus [6], 20.2 µM in the series with Staphylococcus aureus [7] and 41.2 µM in series [8]. Besides, the inhibition result (in the series with Staphylococcus aureus [6]; in the series on Staphylococcus aureus [7]; in series [8]) was “Dose-dependent effect” each time. Besides, the inhibition at 100 µg/mL in the series with Pseudomonas aeruginosa [11] and in the series with Escherichia coli [10] was under 15% each time.
Consider `Br.O=[N+]([O-])c1ccc(-c2cn3nc(-c4c[nH]c5ccc(Cl)cc45)sc3n2)cc1`, for which the MIC (in the series with Staphylococcus aureus [1]; with Staphylococcus aureus [2]; in series [3]; in the series on Pseudomonas aeruginosa [4]; in the series on Escherichia coli [5]) was over 100 µg/mL each time. The figures for the MBIC50 (in the series with Staphylococcus aureus [6]; in the series with Staphylococcus aureus [7]; in series [8]) were 55.3 µM, 35.8 µM and 28.5 µM, respectively. Besides, the inhibition result (in the series with Staphylococcus aureus [6]; in the series on Staphylococcus aureus [7]; in series [8]) was “Dose-dependent effect” each time. The inhibition at 100 µg/mL with Pseudomonas aeruginosa [11] and with Escherichia coli [10] was under 15% each time.
As for `FC(F)(F)c1ccc(-c2cn3nc(-c4c[nH]c5ccc(Cl)cc45)sc3n2)cc1`, the MIC (in the series on Staphylococcus aureus [1]; in the series on Staphylococcus aureus [2]; in series [3]; in the series on Pseudomonas aeruginosa [4]; in the series with Escherichia coli [5]) was over 100 µg/mL throughout. For the same compound, the values for the MBIC50 (in the series on Staphylococcus aureus [6]; with Staphylococcus aureus [7]; in series [8]) were 9.7 µM, 12.6 µM and 24.5 µM, respectively. In addition, the inhibition result (with Staphylococcus aureus [6]; in the series on Staphylococcus aureus [7]; in [8]) was “Dose-dependent effect” each time. Moreover, the inhibition at 100 µg/mL in the series on Pseudomonas aeruginosa [11] and with Escherichia coli [10] was under 15% throughout.
`Br.Fc1ccc(-c2cn3nc(-c4c[nH]c5ccccc45)sc3n2)cc1`: the MIC (in the series on Staphylococcus aureus [1]; with Staphylococcus aureus [2]; in [3]; in the series with Pseudomonas aeruginosa [4]; in the series on Escherichia coli [5]) was over 100 µg/mL in each case. For the same compound, the MBIC50 worked out at 15.6 µM with Staphylococcus aureus [6], 13.4 µM in the series on Staphylococcus aureus [7], 30.8 µM in [8] and 47.4 µM with Pseudomonas aeruginosa [9]. For the same compound, the inhibition result (in the series with Staphylococcus aureus [6]; in the series on Staphylococcus aureus [7]; in series [8]; in the series with Pseudomonas aeruginosa [9]) was “Dose-dependent effect” each time. The inhibition at 100 µg/mL in the series with Escherichia coli [10] is under 15%.
Take `Br.COc1cccc(-c2cn3nc(-c4c[nH]c5ccc(Cl)cc45)sc3n2)c1`: the MIC (with Staphylococcus aureus [1]; in the series with Staphylococcus aureus [2]; in series [3]; in the series with Pseudomonas aeruginosa [4]; in the series with Escherichia coli [5]) was over 100 µg/mL in each case. For the same compound, the MBIC50 stood at 31.6 µM in the series on Staphylococcus aureus [6], 15.1 µM in the series on Staphylococcus aureus [7], 32.7 µM in series [8] and 29 µM in the series with Pseudomonas aeruginosa [9]. The inhibition result (in the series on Staphylococcus aureus [6]; in the series with Staphylococcus aureus [7]; in series [8]; in the series with Pseudomonas aeruginosa [9]) was “Dose-dependent effect” in each case. In addition, in the series on Escherichia coli [10], the inhibition at 100 µg/mL is under 15%.
As to `Br.COc1cccc(-c2cn3nc(-c4cn(C)c5ccc(Br)cc45)sc3n2)c1`, the MIC (with Staphylococcus aureus [1]; in the series on Staphylococcus aureus [2]; in series [3]; with Pseudomonas aeruginosa [4]; in the series with Escherichia coli [5]) was over 100 µg/mL in each case. The MBIC50 came to 16 µM with Staphylococcus aureus [6], 12.4 µM in the series with Staphylococcus aureus [7], 63.8 µM in series [8] and 26.3 µM in the series with Pseudomonas aeruginosa [9]. Further, the inhibition entry (with Staphylococcus aureus [6]; in the series with Staphylococcus aureus [7]; in [8]; with Pseudomonas aeruginosa [9]) was “Dose-dependent effect” in each case. Besides, in the series with Escherichia coli [10], the inhibition at 100 µg/mL was under 15%.
Consider `Br.COc1ccc(OC)c(-c2cn3nc(-c4cn(C)c5ccccc45)sc3n2)c1`, for which the MIC (with Staphylococcus aureus [1]; in the series with Staphylococcus aureus [2]; in series [3]; with Pseudomonas aeruginosa [4]; with Escherichia coli [5]) was over 100 µg/mL each time. Besides, the MBIC50 was found to be 24.3 µM with Staphylococcus aureus [6], 3.6 µM in the series with Staphylococcus aureus [7] and 25 µM in series [8]. Also, the inhibition entry (in the series with Staphylococcus aureus [6]; in the series on Staphylococcus aureus [7]; in [8]) was “Dose-dependent effect” in each case. Moreover, the inhibition at 100 µg/mL in the series with Escherichia coli [10] is under 15%.
`Cn1cc(-c2nn3cc(-c4ccc(C(F)(F)F)cc4)nc3s2)c2cc(Cl)ccc21`: the MIC (in the series on Staphylococcus aureus [1]; in the series with Staphylococcus aureus [2]; in series [3]; in the series with Pseudomonas aeruginosa [4]; in the series with Escherichia coli [5]) was over 100 µg/mL throughout.
